ChEMBL document CHEMBL1137706, “Design, synthesis, and anti-tumor evaluation of novel symmetrical bis-benzimidazoles” (Eur J Med Chem, 2009)

What was measured:
Format in all cases: functional, cell-based
SK-OV-3 = assay: Antitumor activity against human SKOV3 cells after 72 hrs by MTT assay; conditions: SK-OV-3, 72 h
In short: (§1)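 Cells grown in RPMI1640 with 10% fetal bovine serum, seeded at 4.0 × 10^4 cells/well and left 4 h at 37 °C, 5% CO2 to adhere. Compound then added and incubation continued 72 h at 37 °C, 5% CO2. Viability read by standard MTT assay.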

BGC-823 = assay: Antitumor activity against human BGC823 cells after 72 hrs by MTT assay; conditions: BGC-823, 72 h; in short: as §1
HeLa = assay: Antitumor activity against human HeLa cells after 72 hrs by MTT assay; in short: as §1

Row | Structure (SMILES) | IC50 (SK-OV-3) [µM] | IC50 (BGC-823) [µM] | IC50 (HeLa) [µM]
1 | COc1ccnc(CSc2nc3ccc(-c4ccc5nc(SCc6nccc(OC)c6OC)[nH]c5c4)cc3[nH]2)c1OC | > 50 | > 50 | > 50
2 | COc1c(Cl)ccnc1CSc1nc2ccc(-c3ccc4nc(SCc5nccc(Cl)c5OC)[nH]c4c3)cc2[nH]1 | > 50 | > 50 | 45.4
3 | Clc1ccc(CSc2nc3ccc(-c4ccc5nc(SCc6ccc(Cl)nc6)[nH]c5c4)cc3[nH]2)cn1 | > 50 | > 50 | > 50
4 | CCOc1ccnc(CSc2nc3ccc(-c4ccc5nc(SCc6nccc(OCC)c6C)[nH]c5c4)cc3[nH]2)c1C | > 50 | > 50 | > 50
5 | c1ccc(CSc2nc3ccc(-c4ccc5nc(SCc6ccccn6)[nH]c5c4)cc3[nH]2)nc1 | 38.6 | 16.4 | 7.1
6 | COc1ccnc(CSc2nc3ccc(-c4ccc5nc(SCc6nccc(OC)c6C)[nH]c5c4)cc3[nH]2)c1C | > 50 | > 50 | > 50
7 | Cc1c(OCC(F)(F)F)ccnc1CSc1nc2ccc(-c3ccc4nc(SCc5nccc(OCC(F)(F)F)c5C)[nH]c4c3)cc2[nH]1 | 23 | > 50 | 18.3

Now those with a lower IC50 (SK-OV-3), led by results:

Row | IC50 (SK-OV-3) [µM] | IC50 (BGC-823) [µM] | IC50 (HeLa) [µM] | Structure (SMILES)
8 | 8.73 | > 50 | > 50 | c1cncc(CSc2nc3ccc(-c4ccc5nc(SCc6cccnc6)[nH]c5c4)cc3[nH]2)c1
9 | 2.95 | > 50 | > 50 | COc1c(C)cnc(CSc2nc3ccc(-c4ccc5nc(SCc6ncc(C)c(OC)c6C)[nH]c5c4)cc3[nH]2)c1C
10 | 2.81 | 11 | 32.4 | c1cc(CSc2nc3ccc(-c4ccc5nc(SCc6ccncc6)[nH]c5c4)cc3[nH]2)ccn1
11 | 0.00134 | – | – | CC(=O)O[C@H]1C(=O)[C@@]2(C)[C@H]([C@H](OC(=O)c3ccccc3)[C@]3(O)C[C@H](OC(=O)[C@H](O)[C@@H](NC(=O)c4ccccc4)c4ccccc4)C(C)=C1C3(C)C)[C@]1(OC(C)=O)CO[C@@H]1C[C@@H]2O [PACLITAXEL]
